Results as given in ChEMBL document CHEMBL1134778, “Amino acid phosphoramidate monoesters of 3'-azido-3'-deoxythymidine: relationship between antiviral potency and intracellular metabolism” (J Med Chem, 2001).

Experiments:
Homo sapiens [1] = organism: Homo sapiens; assay: Effective concentration of required to inhibit the replication of HIV-1 BY 50% in PMBCs from donor 1; assay type: functional, organism-based
CCRF-CEM [2] = assay: Concentration required to kill 50% of CEM cells; assay type: functional, cell-based; details: Homo sapiens
Method in brief: (§1)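 Uninfected PHA-stimulated PBMCs or CEM cells plated at 2.5 × 10^5 cells/well with diluted drug. Incubated 6 days at 37 °C, 10% CO2. XTT/PMS added and incubated 4 h at 37 °C. Absorbance read at 450 nm, 630 nm reference.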

Homo sapiens [3] = organism: Homo sapiens; assay: Effective concentration of required to inhibit the replication of HIV-1 BY 50% in PMBCs from donor 2; assay type: functional, organism-based
Homo sapiens [4] = organism: Homo sapiens; assay: Concentration required to kill 50% of PBMCs; assay type: functional, organism-based; method in brief: as §1
Homo sapiens [5] = organism: Homo sapiens; assay: Effective concentration required to inhibit the replication of HIV-1 by 50% in PMBCs in the presence of thymidine; assay type: functional, organism-based
Homo sapiens [6] = organism: Homo sapiens; assay: Effective concentration required to inhibit the replication of HIV-1 by 50% in PMBCs in the absence of thymidine; assay type: functional, organism-based
[7] = tested on: Human immunodeficiency virus 1; assay: Concentration required to inhibit HIV-1 replication by 50% in activated PBMCs
Homo sapiens [8] = organism: Homo sapiens; assay: Effective concentration required to inhibit the replication of HIV-1 by 50% in PMBCs from donor 2; assay type: functional, organism-based
[9] = tested on: Human immunodeficiency virus 1; assay: Concentration required to inhibit the production of proviral DNA in unactivated PBMCs
Homo sapiens [10] = organism: Homo sapiens; assay: Effective concentration required to inhibit the replication of HIV-1 by 50% in PMBCs from donor 1; assay type: functional, organism-based
[11] = Inhibition of AZT-MP production by cell free extracts of CEM cells; assay type: functional, Homo sapiens, CCRF-CEM; parameters: unit not given here
Method in brief: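 CEM cells (1.5 × 10^8) sonicated in 1 mL 20 mM Tris-HCl, 500 mM NaCl, pH 7.5. Lysate incubated with phosphoramidate and carbamate, each added from 10 mM stock, for 45 min at 37 °C, then stopped with methanol. AZT-MP quantified by RP-HPLC-RIA against a no-carbamate control. Mean of two experiments.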

Homo sapiens [12] = organism: Homo sapiens; assay: (§2) Intracellular of AZT-TP concentrations in LAI/HIV-1 infected PMBCs was determined at a conc of 10 uM); assay type: functional, organism-based
Method in brief: (§3)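 PHA-stimulated, LAI/HIV-1-infected PBMCs (donor 2) at 10^6 cells/mL, triplicate, given 10 µM compound ± 50 µM thymidine for 18 h at 37 °C. Cells washed, extracted in 60% methanol overnight at −20 °C, dried and reconstituted. AZT-TP quantified by inhibition of recombinant HIV-1 RT (poly(rA)-oligo(dT), 3H-TTP, 2 h at 37 °C) relative to AZT-TP standards; pmol/10^6 cells.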

Homo sapiens [13] = organism: Homo sapiens; assay: Effective concentration to inhibit HIV-1 replication by 50% in PMBCs cells from donor 1; assay type: functional, cell-based
CCRF-CEM [14] = assay: Effective concentration to inhibit HIV-1 replication by 50% in CEM cells; assay type: functional, cell-based; details: Homo sapiens
Method in brief: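 PHA-stimulated CEM cells infected 3 h at 37 °C with LAI/HIV-1 (10 000 DPM RT activity/10^6 cells), then washed. Resuspended at 2.5 × 10^5 cells/mL in medium with 10 U/mL IL-2. Drugs in ddH2O added to duplicate or triplicate cultures. Held 6 days at 37 °C; supernatant p24 measured by ELISA.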

Homo sapiens [15] = organism: Homo sapiens; assay: Effective concentration required to inhibit the replication of HIV-1 with 2 hr pretreatment of activated PBMCs; assay type: functional, organism-based
Method in brief: (§4)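 Uninfected PHA-stimulated PBMCs (2.5 × 10^5 cells/mL) given compound in ddH2O in triplicate for 2 h at 37 °C, then LAI/HIV-1 (5000 DPM/10^6 cells) added. In parallel cultures, cells were infected 3 h first and then treated. After 6 days at 37 °C, supernatant RT activity measured.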

U1 = assay: Antiviral activity was determined in chronically infected U1 cell line with HIV-1; assay type: functional, cell-based; details: Homo sapiens
Method in brief: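 HIV-1 chronically infected U1 cells (1.5 × 10^5 cells/well) in RPMI 1640 with 10% FBS and 10 ng/mL TNF-α. Compound in ddH2O added to duplicate cultures. Incubated 48 h at 37 °C, 5% CO2. Supernatant p24gag measured by ELISA; XTT assay run on the remaining culture.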

Homo sapiens [16] = organism: Homo sapiens; assay: Effective concentration to inhibit HIV-1 replication by 50% in PMBCs cells from donor 2; assay type: functional, cell-based
Method in brief: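 Ficoll-isolated human PBMCs, PHA-stimulated, grown in RPMI 1640 with 10% heat-inactivated FBS, penicillin/streptomycin and IL-2 (10 U/mL) at 37 °C. Cells were infected with LAI/HIV-1, and compounds in ddH2O were added to duplicate or triplicate cultures. After 6 days, supernatant viral RT activity was measured.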

Homo sapiens [17] = organism: Homo sapiens; assay: Effective concentration required to inhibit the replication of HIV-1 with no pretreatment of activated PBMCs; assay type: functional, organism-based; method in brief: as §4
Homo sapiens [18] = organism: Homo sapiens; assay: Concentration required to kill 50% of PBMCs cells; assay type: functional, cell-based; details: PBMC; method in brief: as §1
Homo sapiens [19] = organism: Homo sapiens; assay: as §2; assay type: functional, organism-based; method in brief: as §3; remark: listed apart in the source
Homo sapiens [20] = organism: Homo sapiens; assay: Inhibition of Phosphoramidase activity with AZT L-amino acid carbamates; assay type: functional; details: concentration not given here
Method in brief: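 CEM cells (1.5 × 10^8) sonicated in 1 mL 20 mM Tris-HCl, 500 mM NaCl, pH 7.5. Whole lysate incubated 45 min at 37 °C with phosphoramidate (from 10 mM water stock) and carbamate (from 10 mM DMSO stock), then stopped with methanol. AZT-MP quantified by RP-HPLC-RIA against a no-carbamate control. Mean of two experiments.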

With CNC(=O)[C@H](Cc1c[nH]c2ccccc12)NP(=O)(O)OC[C@H]1O[C@@H](n2cc(C)c(=O)[nH]c2=O)C[C@@H]1N=[N+]=[N-] the EC50 (Homo sapiens [1]) was 700 nM, the IC50 (CCRF-CEM [2]) was greater than 100000 nM and the EC50 (Homo sapiens [3]) was 1800 nM. It also gave an IC50 (Homo sapiens [4]) greater than 100000 nM.
With COC(=O)[C@H](C)NP(=O)(O)OC[C@H]1O[C@@H](n2cc(C)c(=O)[nH]c2=O)C[C@@H]1N=[N+]=[N-] the EC50 (Homo sapiens [1]) was 50 nM, the IC50 (CCRF-CEM [2]) was greater than 100000 nM and the EC50 (Homo sapiens [3]) was 30 nM. The IC50 (Homo sapiens [4]) was greater than 100000 nM.
Work on CNC(=O)[C@@H](Cc1ccccc1)NP(=O)(O)OC[C@H]1O[C@@H](n2cc(C)c(=O)[nH]c2=O)C[C@@H]1N=[N+]=[N-] yielded an EC50 (Homo sapiens [1]) of 900 nM, an IC50 (CCRF-CEM [2]) greater than 100000 nM and an EC50 (Homo sapiens [3]) of 100 nM. It also gave an IC50 (Homo sapiens [4]) greater than 100000 nM.
Compound COC(=O)[C@@H](NP(=O)(O)OC[C@H]1O[C@@H](n2cc(C)c(=O)[nH]c2=O)C[C@@H]1N=[N+]=[N-])C(C)C has an EC50 (Homo sapiens [5]) of 30000 nM, an IC50 (CCRF-CEM [2]) greater than 100000 nM and an EC50 (Homo sapiens [6]) of 350 nM. It also gave an EC50 [7] of 350 nM, an EC50 (Homo sapiens [8]) of 900 nM and an IC50 (Homo sapiens [4]) greater than 100000 nM. The IC100 [9] was 0.1 µM and the EC50 (Homo sapiens [10]) was 1300 nM.
With CNC(=O)[C@H](Cc1ccccc1)NP(=O)(O)OC[C@H]1O[C@@H](n2cc(C)c(=O)[nH]c2=O)C[C@@H]1N=[N+]=[N-] the EC50 (Homo sapiens [1]) was 180 nM, the IC50 (CCRF-CEM [2]) was greater than 100000 nM and the EC50 (Homo sapiens [3]) was 250 nM. For the same compound, the IC50 (Homo sapiens [4]) was greater than 100000 nM.
With COC(=O)[C@H](Cc1c[nH]c2ccccc12)NP(=O)(O)OC[C@H]1O[C@@H](n2cc(C)c(=O)[nH]c2=O)C[C@@H]1N=[N+]=[N-] the Activity [11] was 6.39, the EC50 (Homo sapiens [5]) was 30000 nM and the Concentration (pM (10e6*cells)-1) (Homo sapiens [12]) was 0.01. For the same compound, the IC50 (CCRF-CEM [2]) was greater than 100000 nM, the EC50 (Homo sapiens [13]) was 2000 nM and the EC50 (CCRF-CEM [14]) was 4 nM. The EC50 (Homo sapiens [6]) was 350 nM, the EC50 (Homo sapiens [15]) was less than 10 nM and the EC50 [7] was 350 nM. The EC50 (U1) was 40000 nM, the EC50 (Homo sapiens [16]) was 350 nM and the EC50 (Homo sapiens [17]) was 350 nM. It also gave an IC50 (Homo sapiens [18]) greater than 100000 nM, a Concentration (pM (10e6*cells)-1) (Homo sapiens [19]) of 0.22 and an IC100 [9] of 0.1 µM.
With COC(=O)[C@H](Cc1ccccc1)NP(=O)(O)OC[C@H]1O[C@@H](n2cc(C)c(=O)[nH]c2=O)C[C@@H]1N=[N+]=[N-] the Concentration (pM (10e6*cells)-1) (Homo sapiens [12]) was 0 and the Concentration (pM (10e6*cells)-1) (Homo sapiens [19]) was 0.01.
Work on COC(=O)[C@H](Cc1ccccc1)NC(=O)OC[C@H]1O[C@@H](n2cc(C)c(=O)[nH]c2=O)C[C@@H]1N=[N+]=[N-].COC(=O)[C@H](Cc1ccccc1)NP(=O)(O)OC[C@H]1O[C@@H](n2cc(C)c(=O)[nH]c2=O)C[C@@H]1N=[N+]=[N-] yielded an inhibition (Homo sapiens [20]) of 99.6%.
